ChEMBL document CHEMBL3351346, “Design, synthesis, structure-function relationship, bioconversion, and pharmacokinetic evaluation of ertapenem prodrugs” (J Med Chem, 2014)

What was measured:
[1] = Stability in human plasma assessed as compound remaining at 50 uM at 37 degC after 60 mins by LC-MS/MS method; format: ADME, cell-free; settings: read-out: Stability
In short: (§1)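 Prodrugs were incubated in rat or human plasma for 60 min. Disappearance of prodrug and concomitant appearance of ertapenem were followed by LC-MS/MS, and in selected cases monoesters from partial hydrolysis were also monitored. Ertapenem itself was incubated the same way as a control.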

[2] = Stability in pH 2.0 simulated gastric fluid assessed as compound degradation to beta-lactam ring open products at 1 uM after 60 mins by LC-MS/MS method; format: ADME; settings: read-out: Drug degradation
In short: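 Incubation was in simulated gastric fluid (SGF, pH 2.0) for 60 min, with loss to the β-lactam ring-opened product measured by LC-MS/MS.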

[3] = Stability in pH 6.5 simulated gastrointestinal fluid assessed as compound remaining at 50 uM after 3 hrs by LC-MS/MS method; format: ADME; settings: read-out: Stability
In short: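 Compounds at 50 μM were incubated in fasted-state simulated intestinal fluid (FaSSIF, pH 6.5) for over 3 h. Percent remaining was determined by LC-MS/MS.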

[4] = Stability in pH 7.4 phosphate buffer assessed as compound remaining at 50 uM after 3 hrs by LC-MS/MS method; format: physicochemical; settings: read-out: Stability
Canis familiaris [5] = experiment: AUC (0 to 8 hrs) in fasted Beagle dog at 10 mg/kg dosed through intraduodenal route by LC-MS/MS method; format: ADME, organism-based, Canis lupus familiaris, Plasma; parameters: time < 8 hr, dose 10 mg/kg, route intraduodenal; settings: in vivo, other, 8 h
In short: (§2)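 Prodrugs were given intraduodenally to bypass stomach acid. Plasma was sampled at intervals over 8 h, and parent prodrug, the two monoester metabolites and ertapenem were quantified by LC-MS/MS. The lower limit of quantitation was 5 nM. AUC(0–8) was used, and it differed from AUC(0–∞) by ±20%. Vehicles were 30% Captisol or 0.5% methylcellulose, as solution or suspension depending on compound.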

Canis familiaris [6] = experiment: AUC (0 to 8 hrs) in fasted Beagle dog assessed as ertapenem level at 10 mg/kg dosed through intraduodenal route by LC-MS/MS method; format: ADME, organism-based, Canis lupus familiaris, Plasma; parameters: time < 8 hr, dose 10 mg/kg, route intraduodenal; settings: in vivo, other; in short: as §2
Canis familiaris [7] = experiment: Oral bioavailability in fasted Beagle dog assessed as ertapenem level at 10 mg/kg dosed through intraduodenal route by LC-MS/MS method; format: ADME, organism-based, Canis lupus familiaris; settings: in vivo
In short: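 After intraduodenal dosing, plasma over 8 h was analysed by LC-MS/MS. Bioavailability was calculated as dose-normalized AUC of ertapenem formed from the prodrug divided by dose-normalized AUC of ertapenem dosed iv. Vehicle was 30% Captisol or 0.5% methylcellulose.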

Canis familiaris [8] = experiment: Oral bioavailability in fasted Beagle dog assessed as assessed as ertapenem and monoetser metabolites level at 10 mg/kg dosed through intraduodenal route by LC-MS/MS method; format: ADME, organism-based, Canis lupus familiaris; settings: in vivo
In short: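 Total absorption followed intraduodenal dosing with LC-MS/MS of plasma over 8 h. It was calculated as the combined dose-normalized AUC of circulating parent prodrug, ertapenem and two monoesters, divided by dose-normalized AUC of ertapenem given iv. Vehicle was 30% Captisol or 0.5% methylcellulose.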

[9] = Stability in rat plasma assessed as compound remaining at 50 uM at 37 degC after 60 mins by LC-MS/MS method; format: ADME, cell-free; settings: read-out: Stability; in short: as §1
Canis familiaris [10] = experiment: AUC (0 to 8 hrs) in fasted Beagle dog assessed as 8-OH, C-3 ester level at 10 mg/kg dosed through intraduodenal route by LC-MS/MS method; format: ADME, organism-based, Canis lupus familiaris, Plasma; parameters: time < 8 hr, dose 10 mg/kg, route intraduodenal; settings: in vivo, other; in short: as §2
Canis familiaris [11] = experiment: AUC (0 to 8 hrs) in fasted Beagle dog assessed as 8-OH, benzoate ester level at 10 mg/kg dosed through intraduodenal route by LC-MS/MS method; format: ADME, organism-based, Canis lupus familiaris, Plasma; parameters: time < 8 hr, dose 10 mg/kg, route intraduodenal; settings: in vivo, other; in short: as §2

Row | Compound | remaining at 1 h, 50 µM [1] [%] | degraded at 1 h, 1 µM [2] [%] | remaining at 3 h, 50 µM [3] [%] | remaining at 3 h, 50 µM [4] [%] | AUC (Canis familiaris [5]) [µM·h] | AUC (Canis familiaris [6]) [µM·h] | F (Canis familiaris [7]) [%] | F (Canis familiaris [8]) [%] | remaining at 1 h, 50 µM [9] [%] | AUC (Canis familiaris [5]; BLD = below limit of detection) | AUC (Canis familiaris [10]; BLD = below limit of detection) | AUC (Canis familiaris [10]) [µM·h] | AUC (Canis familiaris [11]) [µM·h]
1 | C[C@@H](O)[C@H]1C(=O)N2C3=C(S[C@@H]4CN[C@@H](C4)C(=O)Nc4cccc(c4)C(=O)OCCCOC3=O)[C@H](C)[C@H]12 | 34 | > 25 | > 95 | > 95 | 0.1 | 0.4 | 0.5 | 0.7 | – | – | – | – | –
2 | CCC(=O)OCOC(=O)C1=C(S[C@@H]2CN[C@H](C(=O)Nc3cccc(C(=O)OCOC(=O)CC)c3)C2)[C@H](C)[C@@H]2[C@@H]([C@@H](C)O)C(=O)N12 | 0 | > 25 | > 95 | > 95 | – | 1.6 | 2.9 | 2.9 | 0 | BLD | BLD | – | –
3 | CCOC(=O)C1=C(S[C@@H]2CN[C@H](C(=O)Nc3cccc(C(=O)OCC)c3)C2)[C@H](C)[C@@H]2[C@@H]([C@@H](C)OC(=O)CC)C(=O)N12 | 22 | > 25 | > 95 | > 95 | – | 9.1 | 12.6 | 20.2 | 0 | BLD | – | 1.3 | 1.6
4 | C[C@@H](O)[C@H]1C(=O)N2C3=C(S[C@@H]4CN[C@@H](C4)C(=O)Nc4cccc(c4)C(=O)OC/C=C\COC3=O)[C@H](C)[C@H]12 | 21 | > 25 | > 95 | > 95 | – | – | – | – | 0 | – | – | – | –
5 | C[C@@H](O)[C@H]1C(=O)N2C3=C(S[C@@H]4CN[C@@H](C4)C(=O)Nc4cccc(c4)C(=O)OCc4oc(=O)oc4COC3=O)[C@H](C)[C@H]12 | 0 | > 25 | > 95 | > 95 | – | 0.7 | 1 | 1 | 0 | BLD | – | – | –
6 | Cc1oc(=O)oc1COC(=O)N1C[C@@H]2C[C@H]1C(=O)Nc1cccc(c1)C(=O)OC/C=C\COC(=O)C1=C(S2)[C@H](C)[C@@H]2[C@@H]([C@@H](C)O)C(=O)N12 | 20 | > 25 | > 95 | > 95 | – | – | – | – | 0 | – | – | – | –
7 | Cc1oc(=O)oc1COC(=O)N1C[C@@H]2C[C@H]1C(=O)Nc1cccc(c1)C(=O)OC/C=C/COC(=O)C1=C(S2)[C@H](C)[C@@H]2[C@@H]([C@@H](C)O)C(=O)N12 | 17 | > 25 | > 95 | > 95 | – | – | – | – | 0 | – | – | – | –
8 | Cc1oc(=O)oc1COC(=O)N1C[C@@H]2C[C@H]1C(=O)Nc1cccc(c1)C(=O)OCc1oc(=O)oc1COC(=O)C1=C(S2)[C@H](C)[C@@H]2[C@@H]([C@@H](C)O)C(=O)N12 | 0 | > 25 | > 95 | > 95 | – | – | – | – | 0 | – | – | – | –
9 | C[C@@H](O)[C@H]1C(=O)N2C3=C(S[C@@H]4CN[C@@H](C4)C(=O)Nc4cccc(c4)C(=O)OCOCOC3=O)[C@H](C)[C@H]12 | 60 | > 25 | > 95 | > 95 | – | – | – | – | 0 | – | – | – | –
